Reference: ChEMBL document CHEMBL3392964, “Design, synthesis, and evaluation of novel imidazo[1,2-a][1,3,5]triazines and their derivatives as focal adhesion kinase inhibitors with antitumor activity” (J Med Chem, 2015)
Activity calls are given as the source filed them. The rule behind the calls is not given here.

Key:
HCT-116 [1] = test: Induction of apoptosis in human HCT116 cells assessed as apoptotic cells at 0.5 uM after 24 hrs by Annexin V-PE/7-AAD staining-based FACS analysis relative to control; format: functional
Focal adhesion kinase 1 [2] = biological target: T1, Focal adhesion kinase 1 (Homo sapiens, UniProt Q05397); test: Inhibition of FAK phosphorylation at tyrosine 397 in human PC3 cells after 48 hrs by FACEFAK ELISA; format: cell-based; settings: PC-3
T1 sequence (Q05397 2-1052 limits assumed): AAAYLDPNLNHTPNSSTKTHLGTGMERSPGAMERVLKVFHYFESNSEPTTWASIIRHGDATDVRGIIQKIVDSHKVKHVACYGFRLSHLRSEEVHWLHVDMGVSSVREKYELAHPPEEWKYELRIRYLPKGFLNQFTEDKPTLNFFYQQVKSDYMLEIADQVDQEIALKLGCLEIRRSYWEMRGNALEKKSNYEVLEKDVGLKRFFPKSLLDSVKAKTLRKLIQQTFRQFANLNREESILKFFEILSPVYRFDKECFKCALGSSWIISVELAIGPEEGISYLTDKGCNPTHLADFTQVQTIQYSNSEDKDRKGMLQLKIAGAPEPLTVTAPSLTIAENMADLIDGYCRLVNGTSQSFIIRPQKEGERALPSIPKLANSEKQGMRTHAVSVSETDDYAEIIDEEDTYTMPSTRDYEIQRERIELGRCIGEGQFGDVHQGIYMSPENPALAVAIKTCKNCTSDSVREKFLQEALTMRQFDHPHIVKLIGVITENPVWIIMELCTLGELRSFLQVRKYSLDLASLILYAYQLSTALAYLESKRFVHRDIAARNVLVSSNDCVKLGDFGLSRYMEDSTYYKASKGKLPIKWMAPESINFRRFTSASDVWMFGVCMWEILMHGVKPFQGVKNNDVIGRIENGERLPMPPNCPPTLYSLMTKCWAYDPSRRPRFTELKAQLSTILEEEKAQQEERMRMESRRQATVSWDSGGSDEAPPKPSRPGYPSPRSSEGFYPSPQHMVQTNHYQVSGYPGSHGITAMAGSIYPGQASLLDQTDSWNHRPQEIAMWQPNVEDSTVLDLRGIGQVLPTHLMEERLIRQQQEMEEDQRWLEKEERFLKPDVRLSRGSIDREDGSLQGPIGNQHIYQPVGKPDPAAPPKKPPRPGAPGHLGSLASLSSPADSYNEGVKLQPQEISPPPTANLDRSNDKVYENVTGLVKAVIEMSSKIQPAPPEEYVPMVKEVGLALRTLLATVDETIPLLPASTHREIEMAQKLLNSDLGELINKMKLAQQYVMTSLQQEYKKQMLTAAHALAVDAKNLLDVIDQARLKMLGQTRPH
In short: (§1)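 Cells in DMEM with 10% FBS, 3 × 10^3 per well, treated 48 h at 0.1, 1 and 10 μM. Fixed in 4% formaldehyde; antibodies to pTyr397-FAK or total FAK, HRP secondary, read at 450 nm. Crystal violet cell count at 595 nm. Phospho-FAK normalised to total FAK and cell number; fold decrease versus control, triplicate readings, three independent experiments.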

MDA-MB-231 [3] = test: Inhibition of colony formation in human MDA-MB-231 cells after 2 weeks by crystal violet staining-based assay; format: functional, cell-based
In short: (§2)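 Seeding: 250 cells per well for HCT-116, 300 for U87MG, MDA-MB-231 and PC-3; incubated overnight, then exposed to a range of concentrations for 2 weeks. Fixed in 4% paraformaldehyde 30 min at room temperature, stained with 0.1% crystal violet. Colonies over 50 cells counted; colony formation rate calculated; IC50 by nonlinear regression.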

U-87MG ATCC [4] = test: Antiinvasive activity in human U87MG cells after 30 mins by boyden chamber assay; format: functional, cell-based
[5] = Antiproliferative activity against human PC3 cells after 48 hrs by WST-1 assay; format: functional, cell-based; settings: PC-3, 48 h
In short: (§3)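 Exponentially growing cells in DMEM/10% FBS seeded at 5 × 10^3 per well, left overnight, then exposed 48 h to compounds diluted from DMSO; WST-1 added for 2 h, absorbance at 450 nm (reference 620 nm); viability as ratio to DMSO controls; three independent experiments, triplicate points; IC50 by nonlinear regression (log inhibitor vs normalized response, variable slope).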

MDA-MB-231 [6] = test: Antiproliferative activity against human MDA-MB-231 cells after 48 hrs by WST-1 assay; format: functional, cell-based; settings: MDA-MB-231, 48 h; in short: as §3
[7] = Cell cycle arrest in human U87MG cells assessed as accumulation at G2/M phase at 3 uM after 24 hrs by propidium iodide staining-based flow cytometry (reference value: 20%); format: functional; settings: U-87MG ATCC
In short: (§4)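 Cells plated at 10^5 per well, left overnight, then exposed 24 h to compound or vehicle; stained 15 min at 37 °C with propidium iodide/Triton buffer; DNA content by flow cytometry, phase distribution fitted by Dean–Jett–Fox; HCT-116 at 0.3–0.5 μM, U87-MG at 0.3–3 μM; significance by unpaired Student's t test; one representative experiment.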

[8] = Cell cycle arrest in human HCT116 cells assessed as accumulation at G2/M phase at 0.5 uM after 24 hrs by propidium iodide staining-based flow cytometry (reference value: 14.6%); format: functional; settings: HCT-116; in short: as §4
U-87 MG [9] = test: Reduction of cell adherence in human U87MG cells at 3 uM after 30 mins by toluidine blue staining-based […]; format: functional, U-87MG ATCC; parameters: scale not given: the % may be the effect or the level left
In short: (§5)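 U87-MG cells grown in 10% serum, trypsinised, diluted to 100 000 cells/mL in 10% serum medium, then treated 30 min with compound or DMSO. 20 000 cells per well allowed to attach 1 h. Fixed in 4% paraformaldehyde 30 min, stained with 0.1% toluidine blue in 4% PFA 30 min, washed, OD read at 620 nm for attached cells.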

HCT-116 [10] = test: Induction of apoptosis in human HCT116 cells assessed as early apoptotic cells at 0.5 uM after 24 hrs by Annexin V-PE/7-AAD staining-based FACS analysis (reference value: 4.68%); format: functional
[11] = Cell cycle arrest in human U87MG cells assessed as accumulation at G0/G1 phase at 3 uM after 24 hrs by propidium iodide staining-based flow cytometry (reference value: 61.7%); format: functional; settings: U-87MG ATCC; in short: as §4
HCT-116 [12] = test: (§6) Inhibition of colony formation in human HCT116 cells after 2 weeks by crystal violet staining-based assay; format: functional, cell-based; in short: as §2
[13] = as §6; format: functional, cell-based; settings: HCT-116, 336 h; in short: as §2
U-87 MG [14] = test: Reduction of cell adherence in human U87MG cells after 30 mins by toluidine blue staining-based […]; format: functional; settings: U-87MG ATCC; in short: as §5
HCT-116 [15] = test: Induction of apoptosis in human HCT116 cells assessed as viable cells at 0.5 uM after 24 hrs by Annexin V-PE/7-AAD staining-based FACS analysis (reference value: 93.2%); format: functional; settings: HCT-116, 24 h, read-out: Activity
PC-3 = test: (§7) Inhibition of colony formation in human PC3 cells after 2 weeks by crystal violet staining-based assay; format: functional, cell-based; in short: as §2
[16] = as §7; format: functional, cell-based; settings: PC-3, 336 h; in short: as §2
HCT-116 [17] = test: Induction of apoptosis in human HCT116 cells at < 0.5 uM after 24 hrs by Annexin V-PE/7-AAD staining-based FACS analysis; format: functional, cell-based
[18] = Cell cycle arrest in human HCT116 cells at < 0.5 uM after 24 hrs by propidium iodide staining-based flow cytometry; format: functional; settings: HCT-116; in short: as §4
U-87 MG [19] = test: Induction of apoptosis in human U87MG cells assessed as late apoptotic cells at 3 uM after 24 hrs by Annexin V-PE/7-AAD staining-based FACS analysis (reference value: 1.59%); format: functional, U-87MG ATCC
HCT-116 [20] = test: Induction of apoptosis in human HCT116 cells assessed as late apoptotic cells at 0.5 uM after 24 hrs by Annexin V-PE/7-AAD staining-based FACS analysis (reference value: 1.22%); format: functional
[21] = biological target: Insulin receptor (Homo sapiens) (UniProt P06213); test: Inhibition of human recombinant IR using poly[Glu:Tyr] as substrate at 1 uM by [gamma-33P]ATP-based assay
Chain of Insulin receptor (Homo sapiens) (P06213 28-758 limits assumed): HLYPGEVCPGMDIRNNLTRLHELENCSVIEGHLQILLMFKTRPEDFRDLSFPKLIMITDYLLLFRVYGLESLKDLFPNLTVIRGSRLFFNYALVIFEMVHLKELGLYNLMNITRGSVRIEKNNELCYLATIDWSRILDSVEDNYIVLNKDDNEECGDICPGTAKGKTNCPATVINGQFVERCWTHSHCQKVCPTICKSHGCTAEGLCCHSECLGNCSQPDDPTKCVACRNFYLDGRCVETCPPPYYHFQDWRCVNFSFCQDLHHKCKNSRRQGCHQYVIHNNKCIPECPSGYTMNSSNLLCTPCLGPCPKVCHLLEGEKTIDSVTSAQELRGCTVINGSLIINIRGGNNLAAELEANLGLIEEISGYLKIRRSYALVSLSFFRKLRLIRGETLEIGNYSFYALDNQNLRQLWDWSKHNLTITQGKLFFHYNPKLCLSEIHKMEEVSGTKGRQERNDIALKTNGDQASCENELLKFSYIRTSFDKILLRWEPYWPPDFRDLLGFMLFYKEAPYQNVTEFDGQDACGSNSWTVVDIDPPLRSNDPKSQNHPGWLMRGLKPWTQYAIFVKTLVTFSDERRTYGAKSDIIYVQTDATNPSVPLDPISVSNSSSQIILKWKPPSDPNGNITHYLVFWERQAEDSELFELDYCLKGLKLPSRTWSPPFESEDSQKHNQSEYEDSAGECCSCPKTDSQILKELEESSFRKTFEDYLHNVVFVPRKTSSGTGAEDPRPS
Chain of Insulin receptor (Homo sapiens) (P06213 763-1382 limits assumed): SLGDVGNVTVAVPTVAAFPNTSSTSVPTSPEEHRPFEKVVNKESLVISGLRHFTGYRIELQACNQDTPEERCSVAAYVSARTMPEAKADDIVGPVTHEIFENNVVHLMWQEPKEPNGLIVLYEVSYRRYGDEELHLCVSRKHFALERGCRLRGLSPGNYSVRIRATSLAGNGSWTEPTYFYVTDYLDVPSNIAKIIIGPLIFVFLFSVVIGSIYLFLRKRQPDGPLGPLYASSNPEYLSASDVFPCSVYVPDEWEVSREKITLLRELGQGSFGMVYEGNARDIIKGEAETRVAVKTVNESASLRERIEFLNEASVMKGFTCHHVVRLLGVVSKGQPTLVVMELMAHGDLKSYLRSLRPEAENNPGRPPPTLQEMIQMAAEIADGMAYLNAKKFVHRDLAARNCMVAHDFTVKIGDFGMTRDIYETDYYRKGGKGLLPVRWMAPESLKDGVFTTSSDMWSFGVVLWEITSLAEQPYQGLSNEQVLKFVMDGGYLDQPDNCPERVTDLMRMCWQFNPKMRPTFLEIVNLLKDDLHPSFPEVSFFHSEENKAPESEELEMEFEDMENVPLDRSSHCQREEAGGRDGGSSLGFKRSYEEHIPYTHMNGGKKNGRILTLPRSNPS
In short: (§8)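 Radioactive kinase assay with [γ33P]ATP and human recombinant kinase, compound tested at 1 μM.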

[22] = Cell cycle arrest in human U87MG cells at < 3 uM after 24 hrs by propidium iodide staining-based flow cytometry; format: functional; settings: U-87MG ATCC; in short: as §4
[23] = Antiproliferative activity against human HCT116 cells after 48 hrs by WST-1 assay; format: functional, cell-based; settings: HCT-116, 48 h; in short: as §3
[24] = biological target: Protein-tyrosine kinase 2-beta (Homo sapiens) (UniProt Q14289); test: Inhibition of human recombinant Pyk2 using poly[Glu:Tyr] as substrate at 1 uM by [gamma-33P]ATP-based assay; in short: as §8
Chain of Protein-tyrosine kinase 2-beta (Homo sapiens) (Q14289 whole entry, looked up): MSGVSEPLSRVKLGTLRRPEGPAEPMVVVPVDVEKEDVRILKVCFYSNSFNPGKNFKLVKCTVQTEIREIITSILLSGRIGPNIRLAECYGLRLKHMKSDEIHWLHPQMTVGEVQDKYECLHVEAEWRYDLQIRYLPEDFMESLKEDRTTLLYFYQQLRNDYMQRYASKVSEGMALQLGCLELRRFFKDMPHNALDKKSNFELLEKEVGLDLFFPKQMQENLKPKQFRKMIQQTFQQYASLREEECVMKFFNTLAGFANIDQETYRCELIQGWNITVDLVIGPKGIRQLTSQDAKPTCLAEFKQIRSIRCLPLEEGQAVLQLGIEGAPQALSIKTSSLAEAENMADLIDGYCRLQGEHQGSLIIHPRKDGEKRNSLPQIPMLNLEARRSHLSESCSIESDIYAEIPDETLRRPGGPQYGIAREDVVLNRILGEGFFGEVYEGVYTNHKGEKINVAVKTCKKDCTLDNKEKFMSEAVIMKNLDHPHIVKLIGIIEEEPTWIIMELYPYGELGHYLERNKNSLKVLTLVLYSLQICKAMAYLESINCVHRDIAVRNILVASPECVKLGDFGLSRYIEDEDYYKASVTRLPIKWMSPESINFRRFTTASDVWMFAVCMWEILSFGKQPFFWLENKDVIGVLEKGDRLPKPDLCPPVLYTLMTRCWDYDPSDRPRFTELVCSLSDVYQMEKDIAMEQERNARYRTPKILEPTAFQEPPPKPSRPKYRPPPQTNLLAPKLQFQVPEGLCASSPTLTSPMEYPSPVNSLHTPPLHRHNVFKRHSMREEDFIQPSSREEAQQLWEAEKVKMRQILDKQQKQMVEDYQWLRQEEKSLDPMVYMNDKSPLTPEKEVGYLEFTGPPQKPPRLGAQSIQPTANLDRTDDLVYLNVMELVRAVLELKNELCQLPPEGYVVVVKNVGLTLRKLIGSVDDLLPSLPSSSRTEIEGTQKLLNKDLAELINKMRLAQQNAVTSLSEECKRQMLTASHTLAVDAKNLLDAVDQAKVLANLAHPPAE

[25] = Antiproliferative activity against human U87MG cells after 48 hrs by WST-1 assay; format: functional, cell-based, U-87MG ATCC; settings: U-87 MG; in short: as §3
Focal adhesion kinase 1 [26] = biological target: T1, Focal adhesion kinase 1; test: Inhibition of FAK phosphorylation at tyrosine 397 in human MDA-MB-231 cells after 48 hrs by FACEFAK ELISA; format: cell-based; in short: as §1
U-87 MG [27] = test: Induction of apoptosis in human U87MG cells assessed as necrotic cells at 3 uM after 24 hrs by Annexin V-PE/7-AAD staining-based FACS analysis (reference value: 1.06%); format: functional, U-87MG ATCC
U-87 MG [28] = test: Induction of apoptosis in human U87MG cells assessed as viable cells at 3 uM after 24 hrs by Annexin V-PE/7-AAD staining-based FACS analysis (reference value: 96.7%); format: functional, U-87MG ATCC; settings: read-out: Activity
U-87 MG [29] = test: Induction of apoptosis in human U87MG cells assessed as early apoptotic cells at 3 uM after 24 hrs by Annexin V-PE/7-AAD staining-based FACS analysis (reference value: 0.691%); format: functional, U-87MG ATCC
U-87MG ATCC [30] = test: Antimigratory activity in human U87MG cells after 30 mins by boyden chamber assay; format: functional, cell-based

With `C=COC(=O)NCc1ccc(Nc2nc(Nc3ccccc3C(=O)NC)n3ccnc3n2)cc1` the Activity (HCT-116 [1]) was 25.9%, the inhibition (Focal adhesion kinase 1 [2]) was “Dose-dependent effect” and the inhibition (MDA-MB-231 [3]) was “Dose-dependent effect”. The IC50 (MDA-MB-231 [3]; MDA-MB-231, 336 h) was 140 nM, the Activity (U-87MG ATCC [4]) was “Dose-dependent effect” and the IC50 [5] was 290 nM. The IC50 (MDA-MB-231 [6]) was 800 nM, the Activity [7] was 58.8% and the Activity [8] was 54.7%. For the same compound, the Activity (U-87 MG [9]) was 50%, the Activity (HCT-116 [10]) was 13.3% and the Activity [11] was 34.3%. For the same compound, the inhibition (HCT-116 [12]) was “Dose-dependent effect”, the IC50 [13] was 130 nM and the Activity (U-87 MG [14]) was “Dose-dependent effect”. For the same compound, the viability at 0.5 µM (HCT-116 [15]) was 62.9%, the inhibition (PC-3) was “Dose-dependent effect” and the IC50 [16] was 630 nM. For the same compound, the Activity (HCT-116 [17]) was “Active”, the Activity [18] was “Active” and the Activity (U-87 MG [19]) was 0.997%. For the same compound, the Activity (HCT-116 [20]) was 16.1%, the inhibition [21] was “inactive” and the Activity [22] was “Active”. For the same compound, the IC50 [23] was 520 nM, the inhibition [24] was “inactive” and the IC50 [25] was 2890 nM. The inhibition (Focal adhesion kinase 1 [26]) was “Dose-dependent effect”, the Activity (U-87 MG [27]) was 0.804% and the viability at 3 µM (U-87 MG [28]) was 97.4%. For the same compound, the Activity (U-87 MG [29]) was 0.756% and the Activity (U-87MG ATCC [30]) was “Dose-dependent effect”.
